# In the library only some 2.3% were active in any assay of this set; here they are far more common.
# Autophagy mod = autophagy modulation, high-content screen; MEF GFP-LC3 puncta imaging; test concentration mostly 10 µM; calls only at 10 µM (by protocol); 190,000 tested, 0.98% active; AID 463193;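 active means percentage of spot-positive cells more than 3 SD above its plate mean, without a fluorescence outlier flag or 80% toxicity; inconclusive means no clear call, values can overlap the other calls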;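 further: spot-positive cell cutoff set from DMSO-treated cells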
# ABCG2 block = inhibitors of human ABCG2 transporter, ABCB1 counter-screen; inhibition, % at 6.6 µM; 190,000 tested, 0.1% active; IgMXP3 cells, JC-1 efflux, flow cytometry; Q9UNQ0; AID 1325;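 active means inhibition above 80%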;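 further: 0% = DMSO and 100% = nicardipine control wells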
# Target sequence (Q9UNQ0 whole entry, looked up): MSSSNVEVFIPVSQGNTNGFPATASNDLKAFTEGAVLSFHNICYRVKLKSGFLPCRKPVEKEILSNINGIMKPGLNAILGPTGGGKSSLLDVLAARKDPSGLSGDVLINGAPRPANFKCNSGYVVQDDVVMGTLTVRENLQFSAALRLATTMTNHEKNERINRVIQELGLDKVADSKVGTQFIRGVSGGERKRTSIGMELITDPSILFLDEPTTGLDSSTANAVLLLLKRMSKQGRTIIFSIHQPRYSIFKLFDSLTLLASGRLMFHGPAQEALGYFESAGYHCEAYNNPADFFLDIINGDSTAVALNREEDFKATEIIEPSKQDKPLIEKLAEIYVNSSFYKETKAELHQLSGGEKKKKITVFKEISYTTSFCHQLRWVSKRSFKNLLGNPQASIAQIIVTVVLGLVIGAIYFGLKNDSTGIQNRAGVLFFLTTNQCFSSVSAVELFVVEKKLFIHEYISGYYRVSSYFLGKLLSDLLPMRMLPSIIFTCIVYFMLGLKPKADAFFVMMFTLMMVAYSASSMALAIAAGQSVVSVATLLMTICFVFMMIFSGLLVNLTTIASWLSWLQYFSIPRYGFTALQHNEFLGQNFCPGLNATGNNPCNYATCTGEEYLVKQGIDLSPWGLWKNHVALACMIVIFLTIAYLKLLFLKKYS
#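 Test system: ABCG2 IgMXP3 and barcoded ABCB1 CCRF-Adr cell mix; Schedule: cells with compound and JC-1, 10 min at 25 °C, rotating, no wash; Technique: flow cytometry of retained JC-1 fluorescence; Measure: % inhibition of efflux relative to nicardipine and DMSO; Controls: nicardipine high and DMSO low controls.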
# Ins promoter up = MIN6 insulin promoter up-regulation. MIN6 insulin promoter-GFP reporter, high-content imaging; active compounds read high. z-score at 5 µM. 190,000 tested, 0.3% active. AID 1625;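 active means z-score above 3 at 5 µM with at least 500 cells counted in the well; inconclusive means wells under 500 cells, flagged as cytotoxic or low count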
# sdo1 growth = compounds rescuing growth of sdo1-depleted yeast, bone marrow failure model; 140,000 tested, 0.21% active; z-score at 10 µM; AID 817; S. cerevisiae sdo1-depleted JHY4D growth rescue, OD600 30 h; active compounds read high; pdr5 snq2 efflux-pump mutant strain;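 active means z-score above 3 at both the 24 hr and the 30 hr optical density reads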;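 further: z-score against mean and SD of all compound wells on the same plate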
# ABCB1 block = human ABCB1 inhibition, ABCG2 as counter-screen; inhibition, % at 6.6 µM; 190,000 tested, 0.067% active; CCRF-Adr cells, JC-1 efflux, flow cytometry; in the data active means inhibition above about 40%;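 further: 0% = vehicle and 100% = reference inhibitor; higher value means more JC-1 retained so stronger ABCB1 efflux block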
# ROMK mod = modulators of human ROMK potassium channel. P48048. Tet-inducible ROMK, thallium flux fluorescence; actives lie on both sides. AID 1918. B-score at 10 µM. 130,000 tested, 2% active;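 active means signal ratio slope over the read window, or its plate-corrected B-score, at least 3 SD from the plate mean, either direction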;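 further: B-score of the F/F0 ratio slope over 7 to 12 s after thallium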
# ROMK retest = retested hit modulating human ROMK potassium channel. shares compounds with ROMK mod. ROMK thallium flux, fluorescence ratio; active compounds read low. normalized thallium flux (F/F0 slope) at 10 µM. 3,000 tested, 54% active. AID 1917;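 active means Flux at 10 µM at least 3 SD below or above vehicle control mean in one or both replicates; inconclusive means no clear call, values can overlap the other calls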
# * marks the source's active call; other numbers are inactive results; i = inactive; ? = inconclusive; nt = no result given; + = active, no number.
SMILES,Autophagy mod,ABCG2 block,Ins promoter up,sdo1 growth,ABCB1 block,ROMK mod,ROMK retest
CC1(C)CNC(=O)c2sc(NC(=O)c3ccccc3Cl)nc2C1,i,2,-0.32,nt,0,-0.32,0.076
O=C1C(=Cc2cccn2-c2ccccc2)C(=O)c2ccccc21,i,3,0.8,-0.65,0,-1.1,nt
Cc1ccc(-n2c3c(c(=O)[nH]c2=O)C(NS(=O)(=O)c2ccc(C)cc2)(C(F)(F)F)C(=O)N3)cc1 (stereo not drawn),i,-2,-0.09,0.46,1,nt,nt
CCCCN(C)S(=O)(=O)c1ccc(C(=O)Nc2nnc(-c3ccco3)o2)cc1,i,0,nt,nt,-1,3.2*,0.091
CN(C)c1ccc([C@@H]2[C@@H]([N+](=O)[O-])[C@H]3C=Cc4ccccc4N3[C@H]2C(=O)c2ccc(Cl)cc2)cc1,i,1,-2.3,-1.4,0,-1.9,nt
COc1ccc(/C=N/NC(=O)c2cccnc2)cc1COc1ccc([N+](=O)[O-])cc1,nt,nt,-0.12,nt,nt,4.7*,0.091
CCCC1=Nc2cc(C(=O)NCCCOC(C)C)ccc2Sc2ccccc21,i,0,-0.55,-1,0,1.9,nt
Cc1cc(NS(=O)(=O)c2ccc(NC(=O)CSc3nc4ncc(Br)cc4[nH]3)cc2)nc(C)n1,nt,nt,-0.19,nt,nt,nt,nt
CCN1CCN(C(=O)c2ccc3c(c2)S(=O)(=O)c2ccccc2C3=O)CC1,i,2,-0.28,nt,0,1.5*,0.08
Cc1ccc(SCCNC(=S)Nc2ccc(C)c(C)c2)cc1,i,5,nt,-1.2,0,nt,nt
COCCn1c(SCc2cnc(-c3ccccc3)s2)nnc1-c1ccncc1,i,2,0.71,-1.2,1,nt,nt
C=C1SC(=Nc2c(C)cc(C)cc2C)N(C(=O)c2sc3ccccc3c2Cl)C12CCCCC2,nt,nt,0.23,nt,nt,nt,nt
Nc1nc(NCc2ccc(Cl)cc2)nc(NCCO)c1[N+](=O)[O-],nt,nt,-2.3,nt,nt,nt,0.071
COCCNC(=O)Cn1cc(S(=O)(=O)N2CCN(c3ccccc3F)CC2)c2ccccc2c1=O,i,0,0.47,nt,1,-2.3*,0.075
C=CC(=O)NC(C)(C)CCN1CCOCC1,i,9,0.18,nt,0,nt,nt
CC(C)(C)NC(=O)c1cccc(NC(=O)c2ccco2)c1,i,16,0.36,-0.24,2,0.12,nt
Cc1nn(-c2ccccc2)c(Cl)c1/C=C1\SC(=S)N(CCCCCC(=O)O)C1=O,nt,nt,0.47,nt,nt,nt,nt
Cc1nc([N+](=O)[O-])c(Sc2nc3ccccc3n2C)n1Cc1ccccc1,i,14,-0.67,-0.77,6,-3*,0.056*
c1ccc(CNc2ncnc3c2cnn3-c2ccccc2)cc1,i,4,0.95,-0.69,0,nt,nt
CN(C(=O)COC(=O)c1ccc([N+](=O)[O-])cc1N)c1ccccc1,i,2,0.17,nt,0,0.54,nt
COc1cc(C(=O)NCCc2cn3ccc(C)cc3n2)cc(OC)c1OC,i,2,-0.47,0.03,0,nt,nt
O=C(O)c1cccc2c1C(=O)c1ccccc1-2,nt,nt,0.03,nt,nt,nt,nt
O=C(COC(=O)C1CC(=O)N(Cc2ccccc2)C1)c1ccc(F)cc1 (stereo not drawn),i,1,-0.29,nt,0,-0.034,nt
O=C(CCc1ccc(Oc2cc([N+](=O)[O-])cc([N+](=O)[O-])c2)cc1)N1CCCCCC1,i,10,-0.02,-1.4,2,-2.9*,0.064*
CCOC(=O)Cn1cc(/C=C/[N+](=O)[O-])c2ccccc21,i,1,0.07,nt,0,-3.5*,0.036*
SMILES,Autophagy mod,ABCG2 block,Ins promoter up,sdo1 growth,ABCB1 block,ROMK mod,ROMK retest
O=C(CSCc1ccc(Cl)cc1)Nc1ccccc1O,i,0,-1.2,nt,0,2.3*,0.074
Oc1cc(Br)ccc1C=Nc1ccc(N2CCCCC2)cc1,nt,nt,-0.18,nt,nt,nt,0.046*
COc1ccc(C2NCCc3c2[nH]c2ccccc32)cc1CN1CCc2cc(OC)c(OC)cc2C1C (stereo not drawn),nt,nt,?,nt,nt,-3.8*,0.055*
CC(C)(C)C1CCc2c(sc(NC(=O)C3CC=CCC3C(=O)O)c2C#N)C1 (stereo not drawn),i,1,-1.6,0.85,1,-3.5*,?
COc1ccc(Oc2ccccc2C=O)cc1,i,2,-0.04,0.81,1,nt,?
O=C1C=CC(=O)C(C2=C3C(=O)N(CCc4ccccc4)CC(=O)N3CCC2)=C1,i,-3,0.06,0.05,0,-3*,0.051*
CN(c1ccccc1)S(=O)(=O)c1cccc(NC(=O)c2ccncc2)c1,nt,nt,-0.95,nt,nt,nt,0.081
c1ccc(-n2cnc3cc(NCc4ccco4)ccc32)cc1,i,12,-0.39,nt,1,3.3*,?
Nc1nn(-c2ccccc2)c(N)c1N=Nc1ccc2c(c1)OCO2,i,-1,0.02,-0.49,0,2.7,nt
O=C(OC(C(=O)NCc1cccs1)c1ccccn1)c1cccs1 (stereo not drawn),i,5,1.3,0.01,0,0.6,nt
CCOCCCNC(=O)c1cc2sc(Cl)cc2n1CC,+,2,1.2,0.33,0,3.1*,0.082
COc1cccc(OC)c1C(=O)Nc1cc(C)nn1-c1nc2ccccc2[nH]1,i,4,-1.3,nt,1,-0.81,nt
Cc1ccc(C)c(-c2csc(N)c2C(=O)OC(C)C)c1,i,0,-0.47,-1,0,2.7*,0.078
CC(C)CCNC(=O)CCS(=O)(=O)c1cccc2nonc12,i,3,2.4,0.23,1,nt,nt
Cc1ccc(CNc2nc(Cl)c(C#N)s2)cc1,i,0,0.42,nt,0,1.1*,0.081
CCOC(=O)c1nn(-c2ccc(C)cc2)c(=O)c2c(N)scc12,i,2,-1.3,-1.5,6,nt,0.08
CCOC(=O)N/N=C/c1ccccc1F,i,3,-0.35,0.55,0,-14*,0.075
C=CCSc1ncc(CO)n1Cc1ccccc1,i,5,0.17,nt,0,0.17,nt
Oc1c(CN2CCCCC2)cc(COCc2ccccc2)c2cccnc12,i,2,?,0.83,1,-4.5*,0.07
COc1ccc(-n2c(SCC(=O)Nc3sc4c(c3C#N)CCCC4)nnc2-c2ccccc2OC)cc1,i,18,-1.9,-0.24,6,-1.9,nt
Cc1ccc(-n2cc(CN(C)CCc3cn[nH]c3)c(-c3cccc(C)c3)n2)cc1,i,1,-1.4,nt,1,-1.7,nt
c1ccc2sc(Sc3ncnc4sccc34)nc2c1,i,8,0.97,0.77,0,nt,0.078
COc1cc(OC)cc(C(=O)N[C@H](C(=O)Nc2nc(-c3ccc(OC)c(OC)c3)cs2)C(C)C)c1,nt,nt,-0.58,nt,nt,nt,nt
N#C/C(=C\c1cccc(Oc2ccccc2)c1)C(=O)N1CCOCC1,i,6,-0.32,nt,1,-7*,0.036*
CS(=O)(=O)c1sc(C#N)c2c1C(=O)CC(c1ccccc1)C2 (stereo not drawn),nt,nt,-0.74,nt,nt,nt,nt

# Source: PubChem BioAssay (several laboratories)
